What is called viability is a read-out of living cells in per cent, often relative to untreated cells. The inhibition is the change of the read-out against control, counted positive when it falls.

These results are taken from PubChem BioAssay.

The nature of experiment [1]: reduced viability of SK-BR-3 breast cancer cells – cell-based, 24 h, human, pilot screen (AID 572;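 active means viability at or below 10% of carrier control in both of two separate runs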;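 further: compound exposure lasted between 18 and 24 h rather than exactly 24 h; 100% = carrier-treated control wells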). To be noted: SK-BR-3 viability, CellTiter-Glo luminescence, at 10 µM, stronger effect = lower value. (In ATP-based viability assays light output follows the ATP content of the culture.)
The nature of experiment [2]: HUVEC growth inhibition – cell-based, human, primary screen (AID 575;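 active means viability at or below 30% in both replicate assays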;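 further: 100% = median of untreated cell wells with 0.1% DMSO on each plate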). To be noted: HUVEC proliferation, CellTiter-Glo luminescence, 72 h; at 10 µM; stronger effect = lower value. An outline of the steps:
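Material: primary human umbilical vein endothelial cells / Schedule: 72 h exposure, 37 °C, 5% CO2, 30 min RT equilibration / Signal: ATP-based CellTiter-Glo luminescent read / Read-out basis: percent of median DMSO-control luminescence / Control set: 32 DMSO-only cell-control wells (high), 32 MePR drug-control wells (low) per plate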

Experiment [3] can be described thus: H69AR cell proliferation blockers – human, duplicate replicates, primary screen (AID 580).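 Further: 100% = mean luminescence of untreated wells and 0% = no signal.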 The note with it: H69AR lung tumor cells viability, ATP luminescence, 72 h; at 10 µM; stronger effect = lower value.
A short description of experiment [4]: MRP1 drug-resistance reversers in H69AR cells – cell-based, doxorubicin co-treatment, pilot screen (AID 601;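 active means viability loss from added drug above about 55%, and viability with drug at most 40%, in both replicates, limit read from the data, passing the limit was not always enough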). To be noted: CellTiter-Glo, 72 h, at 10 µM; for differential viability (reversal): stronger effect = higher value.
The nature of experiment [5]: yeast transport mutant growth inhibition pilot in 384-well plates, post-Golgi transport modulator project (AID 636; in the data active means inhibition above about 31%). To be noted: absorbance 615 nm, about 18 h, stronger effect = higher value.
Experiment [6] in a line: growth suppression of yeast trafficking mutant, preliminary HTS, modulators of trafficking downstream of Golgi apparatus project, 1536-format plate, OD 615 nm (AID 637; in the data active means inhibition above about 30%). The note with it: yeast transport mutant growth, absorbance 615 nm, 18 h; stronger effect = higher value.
Where [7] appears, read: H69AR cells + 2 uM doxorubicin, measured here: viability with 2 uM doxorubicin, stronger effect = lower value.
The mark [8] stands for this setting: H69AR cells, compound alone cytotoxicity.

The source made the active and inactive calls.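 How the source made its calls, unless noted: active means viability at or under a set limit in both replicates, limit being median viability minus 3 SD (cut at about 48% in these data, passing the limit was not always enough); inconclusive means at or under the limit in just one replicate; inactive means at or above the limit in both replicates.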 Peptide text beside a SMILES is read from it. * marks the point of attachment. Boc = CC(C)(C)OC(=O)*

With `CCOC(=O)N(C)c1ccc(C(O)(C(F)(F)F)C(F)(F)F)cc1`, the viability is 92% (inactive) in experiment [1]; 91.7% (inactive) in experiment [2]; 102% (inactive) in experiment [3]; 97.1% in experiment [4] (setting [7]); 102% in experiment [4] (setting [8]). The differential viability (reversal) in experiment [4] (H69AR cells + 2 uM doxorubicin) was 5.16% (inactive). The values for the inhibition in experiment [5] and in experiment [6] were 1.76% (inactive) and -6.55% (inactive), respectively.
As to `COc1ccc(NC(=O)N(C2CCCCC2)C2CCN(C(C)C)CC2)c(OC)c1`, the viability in experiment [1] is 87% (inactive); in experiment [2] it was 100% (inactive); in experiment [3], 103% (inactive); in experiment [4] (setting [7]), 83.2%; in experiment [4] (setting [8]), 103%. In experiment [4] (H69AR cells + 2 uM doxorubicin), the differential viability (reversal) is 19.4% (inactive). Besides, the inhibition in experiment [5] is -2.73% (inactive); in experiment [6], -7.87% (inactive).
Turning to `O=C(CSc1n[nH]c(=O)[nH]c1=O)c1ccccc1`, the viability was 110% (inactive) in experiment [1]; 105% (inactive) in experiment [2]; 101% (inactive) in experiment [3]; 97% in experiment [4] (setting [7]); 101% in experiment [4] (setting [8]). Further, the differential viability (reversal) in experiment [4] (H69AR cells + 2 uM doxorubicin) was 4.23% (inactive). The inhibition in experiment [5] was -2.4% (inactive); in experiment [6], -3.82% (inactive).
With `Cc1nnc(N(C)C(=O)Cc2ccc3c(c2)OCO3)s1`, the viability in experiment [1] is 94% (inactive); in experiment [2], 92.6% (inactive); in experiment [3], 94.6% (inactive); in experiment [4] (setting [7]), 89.3%; in experiment [4] (setting [8]), 94.6%. Further, the differential viability (reversal) in experiment [4] (H69AR cells + 2 uM doxorubicin) was 5.27% (inactive). In addition, the inhibition was 2.47% (inactive) in experiment [5] and 8.71% (inactive) in experiment [6].
Take `Cc1onc(-c2ccccc2)c1C(=O)Nc1sc2c(c1C(N)=O)CCC2`: the viability in experiment [1] is 88.5% (inactive); in experiment [2], 53.5% (inactive); in experiment [3], 62.1% (inactive); in experiment [4] (setting [7]), 82.8%; in experiment [4] (setting [8]), 62.1%. Also, in experiment [4] (H69AR cells + 2 uM doxorubicin), the differential viability (reversal) was -20.8% (inactive). For the same molecule, the results for the inhibition in experiment [5] and in experiment [6] were -1.71% (inactive) and -1% (inactive), respectively.
As for `CC1=Nn2c(nnc2-c2ccccc2)SC1`, the viability in experiment [1] is 96% (inactive); in experiment [2] it was 105% (inactive); in experiment [3], 95.2% (inactive); in experiment [4] (setting [7]) it was 77.7%; in experiment [4] (setting [8]) it was 95.2%. Also, the differential viability (reversal) in experiment [4] (H69AR cells + 2 uM doxorubicin) was 17.6% (inactive). The inhibition in experiment [5] was -0.93% (inactive); in experiment [6], 0% (inactive).
Regarding `CC1C/C=C/C=C/C=C/C=C/C(O[C@@H]2O[C@H](C)[C@@H](O)[C@H](N)[C@@H]2O)CC2OC(O)(CC(O)CC3OC3/C=C/C(=O)O1)CC(O)C2C(=O)O` (some centres undefined), the viability in experiment [1] is 121% (inactive); in experiment [2], 99.7% (inactive); in experiment [3], 92.3% (inactive); in experiment [4] (setting [7]), 84.1%; in experiment [4] (setting [8]), 92.3%. The differential viability (reversal) in experiment [4] (H69AR cells + 2 uM doxorubicin) is 8.26% (inactive). Moreover, the inhibition in experiment [5] is 2.6% (inactive); in experiment [6], -2.67% (inactive).
Consider `CCCCCC#CCC#CCC#CCC#CCCCC(=O)O`, for which the viability is 152% (inactive) in experiment [1]; 66.2% (inactive) in experiment [2]; 93.6% (inactive) in experiment [3]; 93.9% in experiment [4] (setting [7]); 93.6% in experiment [4] (setting [8]). Moreover, the differential viability (reversal) in experiment [4] (H69AR cells + 2 uM doxorubicin) is -0.29% (inactive). Also, the inhibition in experiment [5] was 0.78% (inactive); in experiment [6] it was 8.33% (inactive).
Consider `O=C(Cn1cnc2c(cnn2-c2ccccc2)c1=O)NCCc1ccccc1`, for which the viability in experiment [1] is 102% (inactive); in experiment [2] it was 91.6% (inactive); in experiment [3], 91.8% (inactive); in experiment [4] (setting [7]) it was 90.8%; in experiment [4] (setting [8]) it was 91.8%. Further, the differential viability (reversal) in experiment [4] (H69AR cells + 2 uM doxorubicin) was 0.99% (inactive). In addition, the inhibition was -4.68% (inactive) in experiment [5] and -5.74% (inactive) in experiment [6].
For the molecule `Brc1ccc2[nH]c3nc(SCCN4CCOCC4)nnc3c2c1`, the viability in experiment [1] was 100% (inactive); in experiment [2], 89.8% (inactive); in experiment [3], 87% (inactive); in experiment [4] (setting [7]), 76.2%; in experiment [4] (setting [8]), 87%. Moreover, in experiment [4] (H69AR cells + 2 uM doxorubicin), the differential viability (reversal) is 10.9% (inactive). Further, the inhibition in experiment [5] is 2.21% (inactive); in experiment [6] it was 11.6% (inactive).
For the molecule `COc1ccc(OC)c(Nc2nc(-c3cccs3)cs2)c1`, the viability in experiment [1] was 82% (inactive); in experiment [2] it was 60.7% (inactive); in experiment [3], 76.5% (inactive); in experiment [4] (setting [7]), 84.1%; in experiment [4] (setting [8]), 76.5%. Further, in experiment [4] (H69AR cells + 2 uM doxorubicin), the differential viability (reversal) is -7.61% (inactive). In addition, the inhibition in experiment [5] was -6.71% (inactive); in experiment [6], 0.36% (inactive).
On to `Cc1ccc2nc(/C(C#N)=N/O)[nH]c2c1`, for which the viability is 115% (inactive) in experiment [1]; 84.9% (inactive) in experiment [2]; 78.2% (inactive) in experiment [3]; 80.3% in experiment [4] (setting [7]); 78.2% in experiment [4] (setting [8]). In addition, the differential viability (reversal) in experiment [4] (H69AR cells + 2 uM doxorubicin) was -2.1% (inactive). Also, the inhibition is -4.53% (inactive) in experiment [5] and 0% (inactive) in experiment [6].
`Cc1cc(C(C)(C)C)cc(C)c1CC1=NCCN1`: the viability in experiment [1] is 120% (inactive); in experiment [2], 86.3% (inactive); in experiment [3], 89.9% (inactive); in experiment [4] (setting [7]), 82.3%; in experiment [4] (setting [8]) it was 89.9%. The differential viability (reversal) in experiment [4] (H69AR cells + 2 uM doxorubicin) was 7.59% (inactive). The inhibition in experiment [5] is -2.73% (inactive); in experiment [6] it was -4.5% (inactive).
As to `O=C(CSc1nnc(-c2ccc(Br)cc2)n1C1CCCCC1)N1CCCC1`, the viability in experiment [1] was 64% (inactive); in experiment [2], 113% (inactive); in experiment [3] it was 80.2% (inactive); in experiment [4] (setting [7]), 87.1%; in experiment [4] (setting [8]) it was 80.2%. The differential viability (reversal) in experiment [4] (H69AR cells + 2 uM doxorubicin) was -6.92% (inactive). Besides, the inhibition is -6.58% (inactive) in experiment [5] and -2% (inactive) in experiment [6].
For `CCOC(=O)N1CCN(C(=O)c2ccc3c(=O)n(Cc4ccc(OC)cc4)c(=S)[nH]c3c2)CC1`, the viability in experiment [1] was 99% (inactive); in experiment [2], 64.6% (inactive); in experiment [3] it was 72.5% (inactive); in experiment [4] (setting [7]), 25.1%; in experiment [4] (setting [8]), 72.5%. For the same molecule, in experiment [4] (H69AR cells + 2 uM doxorubicin), the differential viability (reversal) was 47.4% (inactive). Further, the inhibition is -0.13% (inactive) in experiment [5] and -5.08% (inactive) in experiment [6].
Take `CC(C)CC(NC(=O)OC(C)(C)C)C(=O)NC(C(=O)N1CCCC1C(N)=O)C(C)C` (stereo not drawn) (Boc-Leu-Val-Pro-NH2; configuration not given here): the viability in experiment [1] is 103% (inactive); in experiment [2], 101% (inactive); in experiment [3], 111% (inactive); in experiment [4] (setting [7]) it was 93.8%; in experiment [4] (setting [8]), 111%. For the same molecule, the differential viability (reversal) in experiment [4] (H69AR cells + 2 uM doxorubicin) was 17.5% (inactive). Also, the inhibition was 0.78% (inactive) in experiment [5] and -4.1% (inactive) in experiment [6].
Consider `C[C@H](CS)C(=O)N1CCC[C@H]1C(=O)O`, for which the viability in experiment [1] is 93% (inactive); in experiment [2], 92.7% (inactive); in experiment [3], 99.8% (inactive); in experiment [4] (setting [7]) it was 91.6%; in experiment [4] (setting [8]) it was 99.8%. Besides, the differential viability (reversal) in experiment [4] (H69AR cells + 2 uM doxorubicin) is 8.21% (inactive). For the same molecule, the inhibition in experiment [5] is -2.47% (inactive); in experiment [6] it was 2.83% (inactive).
For the molecule `Cc1ccc2nc(C3CCN(CC(=O)N4CCCCCC4)CC3)[nH]c2c1`, the viability in experiment [1] was 84% (inactive); in experiment [2] it was 108% (inactive); in experiment [3], 96.3% (inactive); in experiment [4] (setting [7]), 107%; in experiment [4] (setting [8]), 96.3%. For the same molecule, the differential viability (reversal) in experiment [4] (H69AR cells + 2 uM doxorubicin) is -10.6% (inactive). Further, the values for the inhibition in experiment [5] and in experiment [6] were -1.1% (inactive) and 0.73% (inactive), respectively.
